Source: ChEMBL document CHEMBL4229344 (Eur J Med Chem, 2018)
The source made the active and inactive calls. The rule behind the calls is not given here.

What was measured:
[1] = tested on: Proto-oncogene tyrosine-protein kinase receptor Ret (Homo sapiens), P07949 [V804M]; assay: Binding affinity to human partial length RET V804M mutant (E713 to D1014 residues) expressed in bacterial expression system assessed as residual binding level at 1 uM by Kinomescan method relative to control
In short: (§1)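 Kinome-wide single-concentration binding screen (KINOMEscan) at 1 μM against a panel of 468 purified kinases and mutants. Read-out is relative binding of each kinase compared with control. Selectivity across the panel was summarised as an S(10) score.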

[2] = target: Serine/threonine-protein kinase RIO2 (Homo sapiens) (UniProt Q9BVS4); assay: Binding affinity to wild-type human partial length RIOK2 (M1 to D313 residues) expressed in mammalian expression system assessed as residual binding level at 1 uM by Kinomescan method relative to control
In short: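 KINOMEscan competition binding against a panel of 468 purified kinases/mutants, compound tested at 1 μM; readout is relative binding activity versus control.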

[3] = target: Phosphatidylinositol 4,5-bisphosphate 3-kinase catalytic subunit delta isoform (Homo sapiens) (UniProt O00329); assay: Binding affinity to wild-type human partial length PIK3CD (R108 to Q1044 residues) expressed in mammalian expression system assessed as residual binding level at 1 uM by Kinomescan method relative to control
[4] = target: 3-phosphoinositide-dependent protein kinase 1 (Homo sapiens) (UniProt O15530); assay: Binding affinity to wild-type human full length PDPK1 (M1 to Q556 residues) expressed in bacterial expression system assessed as residual binding level at 1 uM by Kinomescan method relative to control
In short: (§2)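 Single-concentration KINOMEscan (DiscoverX) binding screen at 1 μM against a panel of 468 purified kinases and mutants. The read-out is binding relative to control.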

[5] = target: Serine/threonine-protein kinase 24 (Homo sapiens) (UniProt Q9Y6E0); assay: Binding affinity to wild-type human partial length MST3 (A30 to S311 residues) expressed in bacterial expression system assessed as residual binding level at 1 uM by Kinomescan method relative to control
[6] = target: Serine/threonine-protein kinase 10 (Homo sapiens) (UniProt O94804); assay: Binding affinity to wild-type human partial length LOK (E16 to V314 residues) expressed in bacterial expression system assessed as residual binding level at 1 uM by Kinomescan method relative to control
In short: (§3)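 Kinome-wide competition binding screen against a panel of 468 purified kinases/mutants, with the test compound at a single concentration of 1 μM. Read-out is the relative binding activity of each kinase in the presence of compound.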

[7] = tested on: EOL1; assay: Antitumor activity against human EOL-1 cells xenografted in nu/nu mouse assessed as induction of apoptosis at 25 to 100 mg/kg/day, ip by DAB staining-based TUNEL assay; type: functional, organism-based
In short: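 Female nu/nu mice (6 weeks) given subcutaneous right-flank injection of 5 million EOL-1 cells in PBS/Matrigel 1:1. At 200–400 mm3 tumors, randomized to groups of 6 and dosed daily i.p. for 14 days at 25, 50 or 100 mg/kg/d in 0.5% methylcellulose/0.4% Tween80. Tumor volume = W²×L/2, measured daily.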

[8] = target: Dual specificity mitogen-activated protein kinase kinase 7 (Homo sapiens) (UniProt O14733); assay: Binding affinity to wild-type human full length MKK7 (M1 to R419 residues) expressed in mammalian expression system assessed as residual binding level at 1 uM by Kinomescan method relative to control; in short: as §2
[9] = target: Platelet-derived growth factor receptor alpha (Homo sapiens, UniProt P16234); assay: Inhibition of PDGFRalpha in human EOL-1 cells assessed as decrease in STAT3 phosphorylation at Y705 residue up to 300 nM after 2 hrs by Western blot analysis; type: cell-based
[10] = target: Proto-oncogene tyrosine-protein kinase receptor Ret (Homo sapiens) (UniProt P07949); assay: Binding affinity to wild-type human partial length RET (E713 to D1014 residues) expressed in bacterial expression system assessed as residual binding level at 1 uM by Kinomescan method relative to control
[11] = target: Citron Rho-interacting kinase (Homo sapiens) (UniProt O14578); assay: Binding affinity to wild-type human partial length CIT (M68 to E432 residues) expressed in bacterial expression system assessed as residual binding level at 1 uM by Kinomescan method relative to control; in short: as §3
[12] = tested on: EOL1; assay: Induction of apoptosis in human EOL-1 cells assessed as cleaved PARP expression level at 3 to 100 nM after 24 hrs by Western blot analysis; type: functional, cell-based
In short: (§4)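 Cells exposed to compound or DMSO for the stated periods, then lysed and immunoblotted for PARP and caspase-3 cleavage, with β-actin as loading control. NCI-H1703 stimulation used PDGF AA at 100 ng/mL.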

[13] = target: Cyclin-dependent kinase-like 3 (Homo sapiens) (UniProt Q8IVW4); assay: Binding affinity to wild-type human partial length CDKL3 (M1 to D327 residues) expressed in bacterial expression system assessed as residual binding level at 1 uM by Kinomescan method relative to control; in short: as §3
[14] = target: Dual specificity protein kinase TTK (Homo sapiens) (UniProt P33981); assay: Binding affinity to wild-type human partial length TTK (N505 to V798 residues) expressed in bacterial expression system assessed as residual binding level at 1 uM by Kinomescan method relative to control
[15] = tested on: Receptor-type tyrosine-protein kinase FLT3 (Homo sapiens), P36888 [UNDEFINED MUTATION]; assay: Binding affinity to human partial length FLT3 ITD/D835V double mutant expressed in bacterial expression system assessed as residual binding level at 1 uM by Kinomescan method relative to control; in short: as §1
[16] = target: Phosphatidylinositol 3-kinase C2 domain-containing subunit gamma (Homo sapiens) (UniProt O75747); assay: Binding affinity to wild-type human partial length PIK3C2G (M1 to I1446 residues) expressed in mammalian expression system assessed as residual binding level at 1 uM by Kinomescan method relative to control
[17] = target: Mitogen-activated protein kinase kinase kinase 19 (Homo sapiens) (UniProt Q56UN5); assay: Binding affinity to wild-type human partial length YSK4 (T1019 to H1328 residues) expressed in mammalian expression system assessed as residual binding level at 1 uM by Kinomescan method relative to control
[18] = target: SRSF protein kinase 1 (Homo sapiens) (UniProt Q96SB4); assay: Binding affinity to wild-type human full length SRPK1 (M1 to S655 residues) expressed in bacterial expression system assessed as residual binding level at 1 uM by Kinomescan method relative to control
In short: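 KINOMEscan competition binding against 468 purified kinases/mutants, test compound at 1 µM; residual binding relative to control.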

[19] = tested on: NCI-H1703; assay: Induction of apoptosis in human NCI-H1703 cells assessed as cleaved PARP expression level at 0.3 to 10 uM after 72 hrs by Western blot analysis; type: functional, cell-based; in short: as §4
[20] = AUC (0 to t) in Sprague-Dawley rat at 1 mg/kg, iv; type: ADME, organism-based; settings: in vivo
In short: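 Male Sprague-Dawley rats (6–8 weeks) fasted overnight, dosed IV or orally; compound dissolved in 5% DMSO/40% PEG400/55% saline (dosing solution 1 mg/mL). Blood (~0.2 mL) from jugular vein into heparin; IV sampling 1 min–8 h, oral 5 min–24 h. Plasma separated by centrifugation at 2–8 °C, stored at −80 °C until analysis.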

Chain of 3-phosphoinositide-dependent protein kinase 1 (Homo sapiens) (O15530 whole entry, the tested form may be a part): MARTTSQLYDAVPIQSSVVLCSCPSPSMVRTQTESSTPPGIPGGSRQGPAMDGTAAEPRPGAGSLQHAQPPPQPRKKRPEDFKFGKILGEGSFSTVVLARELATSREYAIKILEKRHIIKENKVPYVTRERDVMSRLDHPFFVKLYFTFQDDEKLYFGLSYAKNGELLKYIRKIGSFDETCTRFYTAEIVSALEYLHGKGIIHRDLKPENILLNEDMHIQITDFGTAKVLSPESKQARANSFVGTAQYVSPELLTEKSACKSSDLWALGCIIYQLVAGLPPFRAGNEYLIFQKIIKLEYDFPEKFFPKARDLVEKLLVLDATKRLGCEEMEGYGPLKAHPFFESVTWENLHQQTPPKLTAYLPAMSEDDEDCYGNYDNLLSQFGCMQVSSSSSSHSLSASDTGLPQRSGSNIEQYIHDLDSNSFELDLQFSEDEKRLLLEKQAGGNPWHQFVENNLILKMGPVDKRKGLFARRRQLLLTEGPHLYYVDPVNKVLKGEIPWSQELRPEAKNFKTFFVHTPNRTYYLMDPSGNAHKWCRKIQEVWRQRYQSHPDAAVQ
Chain of Platelet-derived growth factor receptor alpha (P16234 whole entry, the tested form may be a part): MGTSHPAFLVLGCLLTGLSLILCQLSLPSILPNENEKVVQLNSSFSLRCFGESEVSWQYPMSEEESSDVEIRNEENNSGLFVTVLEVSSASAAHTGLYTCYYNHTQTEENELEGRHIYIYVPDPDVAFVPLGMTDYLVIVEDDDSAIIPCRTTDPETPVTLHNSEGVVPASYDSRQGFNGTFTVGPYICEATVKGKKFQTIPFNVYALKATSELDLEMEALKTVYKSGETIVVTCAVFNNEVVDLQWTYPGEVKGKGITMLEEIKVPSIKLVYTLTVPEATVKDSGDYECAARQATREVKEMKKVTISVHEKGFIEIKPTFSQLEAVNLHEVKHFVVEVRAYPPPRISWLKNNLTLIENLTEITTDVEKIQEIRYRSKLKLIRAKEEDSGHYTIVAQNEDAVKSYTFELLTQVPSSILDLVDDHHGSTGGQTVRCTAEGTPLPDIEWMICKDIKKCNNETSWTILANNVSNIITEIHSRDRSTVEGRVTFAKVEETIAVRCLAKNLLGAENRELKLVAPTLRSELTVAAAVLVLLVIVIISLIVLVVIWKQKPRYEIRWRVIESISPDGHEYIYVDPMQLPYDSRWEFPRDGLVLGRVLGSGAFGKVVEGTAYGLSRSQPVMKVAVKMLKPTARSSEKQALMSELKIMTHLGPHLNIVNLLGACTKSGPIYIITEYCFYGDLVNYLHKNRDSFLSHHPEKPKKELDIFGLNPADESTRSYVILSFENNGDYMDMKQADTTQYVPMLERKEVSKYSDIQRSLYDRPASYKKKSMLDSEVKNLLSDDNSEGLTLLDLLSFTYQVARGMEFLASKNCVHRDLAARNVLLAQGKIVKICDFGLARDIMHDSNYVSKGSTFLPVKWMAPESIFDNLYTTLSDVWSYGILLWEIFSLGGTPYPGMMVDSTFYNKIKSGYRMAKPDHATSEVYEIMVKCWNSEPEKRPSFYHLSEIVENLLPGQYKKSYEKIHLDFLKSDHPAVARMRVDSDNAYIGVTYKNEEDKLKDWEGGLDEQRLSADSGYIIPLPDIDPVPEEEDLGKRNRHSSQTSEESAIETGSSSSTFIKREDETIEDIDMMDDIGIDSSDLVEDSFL
Chain of Serine/threonine-protein kinase RIO2 (Homo sapiens) (Q9BVS4 whole entry, looked up, the tested form may be a part): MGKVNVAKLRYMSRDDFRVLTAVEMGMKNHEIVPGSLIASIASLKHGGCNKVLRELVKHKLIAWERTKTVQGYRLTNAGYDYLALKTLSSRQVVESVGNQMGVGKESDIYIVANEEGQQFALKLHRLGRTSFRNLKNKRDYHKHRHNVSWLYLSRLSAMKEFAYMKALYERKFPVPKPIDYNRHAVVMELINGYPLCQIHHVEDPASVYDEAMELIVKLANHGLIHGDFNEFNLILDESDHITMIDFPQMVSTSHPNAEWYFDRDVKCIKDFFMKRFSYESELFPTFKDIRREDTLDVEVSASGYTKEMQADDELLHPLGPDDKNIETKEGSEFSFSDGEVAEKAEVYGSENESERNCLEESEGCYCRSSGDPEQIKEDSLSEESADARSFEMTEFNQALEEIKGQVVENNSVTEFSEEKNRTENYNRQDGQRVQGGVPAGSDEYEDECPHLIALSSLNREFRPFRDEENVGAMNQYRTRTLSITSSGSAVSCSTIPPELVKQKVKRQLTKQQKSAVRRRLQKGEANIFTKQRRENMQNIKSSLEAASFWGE
Chain of Phosphatidylinositol 3-kinase C2 domain-containing subunit gamma (Homo sapiens) (O75747 whole entry, the tested form may be a part): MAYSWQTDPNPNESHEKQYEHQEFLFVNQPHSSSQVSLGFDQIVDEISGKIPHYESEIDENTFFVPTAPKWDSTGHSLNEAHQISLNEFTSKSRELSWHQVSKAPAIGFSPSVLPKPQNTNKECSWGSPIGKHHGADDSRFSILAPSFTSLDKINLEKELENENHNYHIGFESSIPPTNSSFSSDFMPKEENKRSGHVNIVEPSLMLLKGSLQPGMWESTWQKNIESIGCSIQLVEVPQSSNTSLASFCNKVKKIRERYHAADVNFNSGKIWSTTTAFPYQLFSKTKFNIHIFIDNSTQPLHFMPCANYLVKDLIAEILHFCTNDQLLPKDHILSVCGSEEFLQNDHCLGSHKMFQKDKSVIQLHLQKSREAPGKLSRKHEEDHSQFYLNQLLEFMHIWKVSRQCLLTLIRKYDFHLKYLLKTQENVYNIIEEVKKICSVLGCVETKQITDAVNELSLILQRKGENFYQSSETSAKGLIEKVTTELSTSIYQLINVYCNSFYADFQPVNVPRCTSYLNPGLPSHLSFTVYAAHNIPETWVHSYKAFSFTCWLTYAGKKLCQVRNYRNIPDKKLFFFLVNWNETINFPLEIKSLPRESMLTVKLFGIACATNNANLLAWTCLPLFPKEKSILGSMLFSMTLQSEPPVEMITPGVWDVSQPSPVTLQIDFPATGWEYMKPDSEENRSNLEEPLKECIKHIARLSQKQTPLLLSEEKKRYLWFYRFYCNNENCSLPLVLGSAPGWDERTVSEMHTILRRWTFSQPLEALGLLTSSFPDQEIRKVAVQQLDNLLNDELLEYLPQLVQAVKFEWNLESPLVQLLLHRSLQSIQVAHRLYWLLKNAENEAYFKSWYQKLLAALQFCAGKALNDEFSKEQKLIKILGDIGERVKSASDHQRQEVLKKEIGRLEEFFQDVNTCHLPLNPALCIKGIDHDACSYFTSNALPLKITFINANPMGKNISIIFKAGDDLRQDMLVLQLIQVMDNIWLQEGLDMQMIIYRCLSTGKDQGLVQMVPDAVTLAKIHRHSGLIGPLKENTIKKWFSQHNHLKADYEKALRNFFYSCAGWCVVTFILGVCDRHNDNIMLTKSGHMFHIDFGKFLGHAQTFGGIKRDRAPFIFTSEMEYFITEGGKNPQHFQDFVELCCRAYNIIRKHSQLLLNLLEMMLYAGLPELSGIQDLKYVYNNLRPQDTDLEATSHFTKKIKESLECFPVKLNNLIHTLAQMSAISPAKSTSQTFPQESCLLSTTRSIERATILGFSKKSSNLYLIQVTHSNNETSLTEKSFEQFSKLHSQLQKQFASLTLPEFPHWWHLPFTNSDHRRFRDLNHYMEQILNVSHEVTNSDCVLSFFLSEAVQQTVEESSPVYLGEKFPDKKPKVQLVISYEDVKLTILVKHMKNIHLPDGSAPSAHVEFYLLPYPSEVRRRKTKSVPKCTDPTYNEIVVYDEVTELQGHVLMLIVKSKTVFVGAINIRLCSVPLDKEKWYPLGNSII
Chain of Receptor-type tyrosine-protein kinase FLT3 (Homo sapiens), P36888 [UNDEFINED MUTATION] (P36888 whole entry, looked up, stated change not applied, the tested form may be a part): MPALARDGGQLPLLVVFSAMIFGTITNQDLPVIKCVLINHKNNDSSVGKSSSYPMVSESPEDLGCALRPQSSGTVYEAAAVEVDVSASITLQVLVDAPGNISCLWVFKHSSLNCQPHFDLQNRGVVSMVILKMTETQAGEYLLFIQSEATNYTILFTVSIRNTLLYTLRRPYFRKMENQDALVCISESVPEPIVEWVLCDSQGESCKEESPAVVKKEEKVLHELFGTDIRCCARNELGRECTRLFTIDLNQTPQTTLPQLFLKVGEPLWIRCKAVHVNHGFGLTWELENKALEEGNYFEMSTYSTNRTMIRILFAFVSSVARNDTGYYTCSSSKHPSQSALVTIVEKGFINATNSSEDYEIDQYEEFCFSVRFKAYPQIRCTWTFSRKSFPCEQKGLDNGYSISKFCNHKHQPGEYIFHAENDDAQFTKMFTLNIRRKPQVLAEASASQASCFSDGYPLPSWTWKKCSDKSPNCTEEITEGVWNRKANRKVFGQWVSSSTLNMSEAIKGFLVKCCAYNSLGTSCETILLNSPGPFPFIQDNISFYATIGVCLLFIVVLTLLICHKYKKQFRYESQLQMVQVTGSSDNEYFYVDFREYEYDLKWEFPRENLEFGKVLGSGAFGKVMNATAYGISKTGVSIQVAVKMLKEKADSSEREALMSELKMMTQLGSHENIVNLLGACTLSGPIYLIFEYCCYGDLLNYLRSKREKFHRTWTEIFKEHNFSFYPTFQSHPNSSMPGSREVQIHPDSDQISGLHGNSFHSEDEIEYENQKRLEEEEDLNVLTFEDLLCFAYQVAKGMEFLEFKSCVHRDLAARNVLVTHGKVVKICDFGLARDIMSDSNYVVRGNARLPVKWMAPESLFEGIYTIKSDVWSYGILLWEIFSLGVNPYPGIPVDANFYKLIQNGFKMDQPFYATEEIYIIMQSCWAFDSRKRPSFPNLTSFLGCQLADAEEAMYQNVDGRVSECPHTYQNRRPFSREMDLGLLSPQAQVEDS
Chain of Dual specificity mitogen-activated protein kinase kinase 7 (Homo sapiens) (O14733 whole entry, the tested form may be a part): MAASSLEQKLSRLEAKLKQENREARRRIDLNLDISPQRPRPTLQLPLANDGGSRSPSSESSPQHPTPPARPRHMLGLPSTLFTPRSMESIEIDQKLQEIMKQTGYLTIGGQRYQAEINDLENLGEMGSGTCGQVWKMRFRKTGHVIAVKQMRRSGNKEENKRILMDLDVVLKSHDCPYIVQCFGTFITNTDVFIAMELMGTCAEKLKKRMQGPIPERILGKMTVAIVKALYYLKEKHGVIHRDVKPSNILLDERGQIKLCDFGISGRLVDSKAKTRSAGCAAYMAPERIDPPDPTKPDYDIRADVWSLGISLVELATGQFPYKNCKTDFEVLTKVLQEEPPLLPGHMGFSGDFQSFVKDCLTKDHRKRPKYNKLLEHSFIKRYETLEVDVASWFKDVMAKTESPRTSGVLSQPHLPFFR

Structure (SMILES): Cc1ccc(NC(=O)c2ccc(CN(CCN(C)C)C(=O)c3cccnc3)cc2)cc1Nc1nccc(-c2cccnc2)n1
- Activity [1]: 96%
- Activity [2]: 87%
- Activity [3]: 100%
- Activity [4]: 100%
- Activity [5]: 100%
- Activity [6]: 28%
- Activity [7]: Active
- Activity [8]: 100%
- inhibition [9]: Active
- Activity [10]: 80%
- Activity [11]: 89%
- Activity [12]: Active
- Activity [13]: 91%
- Activity [14]: 81%
- Activity [15]: 98%
- Activity [16]: 100%
- Activity [17]: 96%
- Activity [18]: 92%
- Activity [19]: inactive
- AUC(0-t) [20]: 528 ng·h/mL
